This note sets out measurements from ChEMBL document CHEMBL3612040, “Discovery of Selective Small Molecule Inhibitors of Monoacylglycerol Acyltransferase 3” (J Med Chem, 2015).

The subject of one data set is Hepatocyte. The data set can be described thus: Drug metabolism in human hepatocytes assessed as compound oxidation. It counts as ADME, cell-based.
Data set [1] can be described thus: Intrinsic clearance in human liver microsomes. It counts as ADME. Conditions: read-out: CLH. In general terms: Liver microsomes are a subcellular fraction often used to study metabolism.
A short description of data set [2]: Apparent permeability in RRCK cells. Type of data set: ADME, cell-based, Canis lupus familiaris, MDCKII-LE. Conditions: dog, MDCK.
Data set [3] in a line: Lipophilicity, logD of the compound at pH 7.4. As to conditions: buffer. Type of data set: physicochemical. The gist of the method:
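Shake-flask octanol:water partition at pH 7.4, with MS analysis of samples.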

The target of a further data set is T1, CYP2C8 (Homo sapiens, UniProt P10632).
T1 sequence (P10632 whole entry): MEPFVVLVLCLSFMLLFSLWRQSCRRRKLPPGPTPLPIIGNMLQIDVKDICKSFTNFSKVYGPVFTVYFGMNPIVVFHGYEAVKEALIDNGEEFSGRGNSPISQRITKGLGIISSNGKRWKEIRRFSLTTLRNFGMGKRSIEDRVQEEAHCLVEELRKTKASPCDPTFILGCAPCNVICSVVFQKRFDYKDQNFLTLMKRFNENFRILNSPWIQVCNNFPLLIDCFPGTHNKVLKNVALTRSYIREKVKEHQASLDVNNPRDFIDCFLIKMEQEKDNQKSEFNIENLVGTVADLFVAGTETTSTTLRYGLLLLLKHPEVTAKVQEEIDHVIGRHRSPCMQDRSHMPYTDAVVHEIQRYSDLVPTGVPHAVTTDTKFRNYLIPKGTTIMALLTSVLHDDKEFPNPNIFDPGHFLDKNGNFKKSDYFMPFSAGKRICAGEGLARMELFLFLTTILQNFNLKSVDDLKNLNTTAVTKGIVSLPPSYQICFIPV
In words: Inhibition of CYP2C8 (unknown origin) at 3 uM. It counts as ADME.

The next data set concerns the target CYP2C9 (Homo sapiens, UniProt P11712). The data set can be described thus: Inhibition of CYP2C9 (unknown origin) at 3 uM. It counts as ADME.
The target in another data set is Cytochrome P450 2C9 (Homo sapiens, UniProt P11712). In words: Drug metabolism in human hepatocytes assessed as CYP2C9-mediated compound oxidation. It counts as ADME, cell-based, Hepatocyte.
Chain of Cytochrome P450 2C9 (P11712 whole entry): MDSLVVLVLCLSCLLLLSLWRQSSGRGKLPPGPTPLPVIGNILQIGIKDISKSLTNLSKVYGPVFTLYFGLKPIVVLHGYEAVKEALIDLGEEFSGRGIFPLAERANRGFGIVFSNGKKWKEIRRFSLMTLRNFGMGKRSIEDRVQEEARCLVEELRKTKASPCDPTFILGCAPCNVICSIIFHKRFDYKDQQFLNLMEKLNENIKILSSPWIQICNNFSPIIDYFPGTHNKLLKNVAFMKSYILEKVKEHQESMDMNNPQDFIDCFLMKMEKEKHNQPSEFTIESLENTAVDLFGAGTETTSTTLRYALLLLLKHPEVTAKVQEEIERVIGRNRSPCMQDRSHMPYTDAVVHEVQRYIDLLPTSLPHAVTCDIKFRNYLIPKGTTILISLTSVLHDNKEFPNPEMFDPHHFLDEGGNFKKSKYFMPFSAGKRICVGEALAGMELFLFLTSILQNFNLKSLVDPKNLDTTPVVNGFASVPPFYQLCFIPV
Data set [4] has as its target T2, Diacylglycerol O-acyltransferase 1 (Homo sapiens, UniProt O75907).
T2 sequence (O75907 whole entry): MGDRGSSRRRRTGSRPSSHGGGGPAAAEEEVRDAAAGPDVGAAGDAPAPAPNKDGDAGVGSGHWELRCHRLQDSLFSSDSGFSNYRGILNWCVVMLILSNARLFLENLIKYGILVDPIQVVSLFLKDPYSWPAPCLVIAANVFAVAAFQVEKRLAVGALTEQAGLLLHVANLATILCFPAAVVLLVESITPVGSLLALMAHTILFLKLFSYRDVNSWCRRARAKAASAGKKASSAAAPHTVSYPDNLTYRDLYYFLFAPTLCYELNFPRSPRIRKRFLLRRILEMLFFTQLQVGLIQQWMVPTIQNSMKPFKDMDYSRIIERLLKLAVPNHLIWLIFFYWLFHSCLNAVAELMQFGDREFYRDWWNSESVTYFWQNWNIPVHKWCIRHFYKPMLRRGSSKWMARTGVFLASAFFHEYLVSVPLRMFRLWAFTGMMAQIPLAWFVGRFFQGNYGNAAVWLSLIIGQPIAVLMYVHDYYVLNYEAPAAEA
The data set can be described thus: Inhibition of DGAT1 (unknown origin) assessed as effect on incorporation of [1-14C]decanoyl moiety into TG using [1-14C]decanoyl-CoA and 1,2-didecanoyl-sn-glycerol as substrates.

Data set [5] has as its target T3, Diacylglycerol O-acyltransferase 2 (Homo sapiens, UniProt Q96PD7).
T3 sequence (Q96PD7 whole entry): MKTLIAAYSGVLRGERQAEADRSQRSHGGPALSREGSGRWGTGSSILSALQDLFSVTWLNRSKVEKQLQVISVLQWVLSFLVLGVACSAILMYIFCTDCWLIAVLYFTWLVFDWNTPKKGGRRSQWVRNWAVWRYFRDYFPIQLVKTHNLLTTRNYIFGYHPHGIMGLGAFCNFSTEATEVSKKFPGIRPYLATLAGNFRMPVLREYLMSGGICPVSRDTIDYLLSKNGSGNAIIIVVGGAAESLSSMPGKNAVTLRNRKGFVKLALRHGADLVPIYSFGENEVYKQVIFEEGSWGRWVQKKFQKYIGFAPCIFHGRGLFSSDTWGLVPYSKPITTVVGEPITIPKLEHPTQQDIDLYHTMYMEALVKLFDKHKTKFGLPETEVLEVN
In words: Inhibition of DGAT2 (unknown origin) using [1-14C]decanoyl-CoA and didecanoyl-sn-glycerol substrates incubated for 40 mins. Summed up: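 DGAT2 membrane fraction (0.01 mg/mL) in 100 mM Hepes-NaOH pH 7.4, 20 mM MgCl2, 200 nM MAFP. Compound first held 20 min with 0.04% fatty-acid-free BSA, then preincubated 120 min at RT with enzyme. Started with 30 µM [1-14C]decanoyl-CoA and 125 µM 1,2-didecanoyl-sn-glycerol; ran 40 min at RT, acid-stopped. Labelled TAG read by scintillation after phase partitioning.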

Each structure is given as a SMILES string.

Chain of CYP2C9 (P11712 whole entry): as the sequence (P11712 whole entry) above

With `COc1cccc(CC(=O)N2Cc3ccc(S(=O)(=O)Nc4cnn(C5CCOCC5)n4)cc3C2)c1`, the Stability entry in the data set on Hepatocyte was “Stable”. Besides, in data set [1], the microsomal CLint was less than 8 µL/min/mg. The Papp in data set [2] was found to be 5 ×10⁻⁶ cm/s. Besides, the logD in data set [3] came out at 0.9.
For the compound `COc1cccc(CC(=O)N2Cc3ccc(S(=O)(=O)Nc4cnn(C)n4)cc3C2)c1`, the microsomal CLint in data set [1] is less than 8 µL/min/mg. In data set [2], the Papp turned out to be 1 ×10⁻⁶ cm/s. In [3], this compound displayed a logD of 0.2.
Take `COc1cccc(CC(=O)N2Cc3ccc(S(=O)(=O)N(C)CCc4cccc(F)c4)cc3C2)c1`: the microsomal CLint in data set [1] was more than 320 µL/min/mg. Also, the Papp in data set [2] is 4 ×10⁻⁶ cm/s. In [3], this compound displayed a pH-dependent lipophilicity (logD) of 3.9.
As for `COc1cccc(CC(=O)N2Cc3ccc(S(=O)(=O)Nc4cnn(C5CC(F)(F)C5)n4)cc3C2)c1`, the microsomal CLint in data set [1] was less than 8 µL/min/mg. Besides, in [2], the Papp is 7 ×10⁻⁶ cm/s. The compound also gave a logD in [3] of 1.5.
With `COc1cccc(CC(=O)N2Cc3ccc(S(=O)(=O)Nc4cnn(-c5ccccc5)n4)cc3C2)c1`, the inhibition at 3 µM is 48% against CYP2C8 and 88% against CYP2C9. Further, the Drug metabolism result in the data set with Hepatocyte and on Cytochrome P450 2C9 was “metabolite_detected” throughout. In data set [1], the microsomal CLint is 273 µL/min/mg. For the same compound, in data set [2], the apparent permeability (Papp) amounted to 15 ×10⁻⁶ cm/s. In [3], the logD turned out to be 2.3.
On to `COc1cccc(CC(=O)N2Cc3ccc(S(=O)(=O)NCCc4cccc(F)c4)cc3C2)c1`, for which the values for the inhibition at 3 µM against CYP2C8 and on CYP2C9 were 29% and 35%, respectively. Moreover, the values for the IC50 in data set [4] and in [5] were 31 µM and more than 40 µM, respectively. For the same compound, the microsomal CLint in data set [1] is more than 320 µL/min/mg. In addition, in data set [2], the Papp stood at 8 ×10⁻⁶ cm/s. Also, the logD in data set [3] was found to be 3.6.
Consider `COc1cccc(CC(=O)N2Cc3ccc(S(=O)(=O)Nc4cnn(C5COC5)n4)cc3C2)c1`, for which the microsomal CLint in [1] was less than 8 µL/min/mg. Further, the Papp in [2] came out at 3 ×10⁻⁶ cm/s. In addition, in data set [3], the logD was 0.2.
Consider `COc1cccc(CC(=O)N2Cc3ccc(S(=O)(=O)Nc4cnn(-c5ccc(F)cc5)n4)cc3C2)c1`, for which the inhibition at 3 µM on CYP2C8 is 62%; at CYP2C9, 95%. In addition, the microsomal CLint in data set [1] was determined as 13 µL/min/mg. For the same compound, in data set [2], the Papp is 6 ×10⁻⁶ cm/s. The logD in data set [3] amounted to 2.5.
As to `COc1cccc(CC(=O)N2Cc3ccc(S(=O)(=O)Nc4cnn(C(C)C)n4)cc3C2)c1`, the microsomal CLint in data set [1] is less than 8 µL/min/mg. Also, in data set [2], the Papp was 25 ×10⁻⁶ cm/s. Besides, in data set [3], the logD turned out to be 1.4.

A word on the Papp: it is the rate of passage across a membrane or cell layer, normalised by area and donor concentration. The term logD denotes lipophilicity at a set pH, counting ionised and neutral species. Broadly, the inhibition is the percentage by which the read-out fell short of the control. The term IC50 denotes the midpoint of a concentration-inhibition curve.
